According to ChEMBL document CHEMBL1127668, “Antagonist, partial agonist, and full agonist imidazo[1,5-a]quinoxaline amides and carbamates acting through the GABAA/benzodiazepine receptor” (J Med Chem, 1994):
pKi: −log10 of the molar value. Values joined by “and” are separate entries in the source; they are usually repeats but may differ in a detail not shown here. Equal entries are not always repeated.

Experiments:
Rattus norvegicus [1] = assay: The compound was tested for antagonistic activity against metrazole induced convulsions in rats after ip administration; format: functional
[2] = target: GABA-A receptor; anion channel; assay: Displacement of [3H]- flunitrazepam from rat GABA-A benzodiazepine receptor; format: protein-complex assay
[3] = target: T1, GABA-A receptor; anion channel (Rattus norvegicus) (UniProt O09028+P15431+P18506+P18508+P19969+P20236+P23574+P23576+P28471+P28473+P30191+P62813+P63079+P63138+Q91ZM7+Q9ES14); assay: Shift in the affinity of [35S]TBPS for the chloride channel of GABAA receptor complex in the presence and absence of compound; format: protein-complex assay
Rattus norvegicus [4] = organism: Rattus norvegicus; assay: Chloride ion influx in rat cerebrocortical membranes; format: functional
[5] = Displacement of [3H]flunitrazepam from alpha-1-beta-2-gamma-2 GABA-A receptor subunits expressed in Sf9 cell membranes; parameters: species or system Rattus norvegicus
How it was run: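 Sf-9 membranes from cells infected with baculovirus carrying α1, β2 and γ2 cDNAs, harvested 60 h postinfection. Assay in normal saline with 6 nM [3H]flunitrazepam, 50 µg membrane protein and six test concentrations; 60 min at 4 °C; glass-fiber filtration, four cold washes, scintillation counting.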

[6] = Displacement of [3H]-Ro- 15-4513 from alpha-1-beta-2-gamma-2 GABA-A receptor subunits expressed in Sf9 cell membranes; parameters: species or system Rattus norvegicus
Rattus norvegicus [7] = assay: The compound was tested for antagonistic activity against metrazole induced convulsions in rats, after ip administration; format: functional
[8] = target: GABA A receptor alpha-6/beta-2/gamma-2 (Homo sapiens, UniProt P18507+P47870+Q16445); assay: Displacement of [3H]-Ro- 15-4513 from alpha-6-beta-2-gamma-2 GABA-A receptor subunits expressed in Sf9 cell membranes
How it was run: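 Sf-9 cells infected with baculovirus carrying α6, β2 and γ2 cDNAs, harvested 60 h postinfection; membranes stored at -80 °C in 300 mM sucrose, 5 mM Tris/HCl pH 7.5, 20% glycerol. 50 µg membrane protein with 6 nM [3H]Ro 15-4513 and six test concentrations in normal saline, 60 min at 4 °C; filtered, washed, scintillation counted.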

[9] = target: T1, GABA-A receptor; anion channel (Rattus norvegicus); assay: Inhibition of [35S]TBPS binding to GABA-A receptor complex; format: protein-complex assay

Sequence of GABA A receptor alpha-6/beta-2/gamma-2 (P47870 whole entry): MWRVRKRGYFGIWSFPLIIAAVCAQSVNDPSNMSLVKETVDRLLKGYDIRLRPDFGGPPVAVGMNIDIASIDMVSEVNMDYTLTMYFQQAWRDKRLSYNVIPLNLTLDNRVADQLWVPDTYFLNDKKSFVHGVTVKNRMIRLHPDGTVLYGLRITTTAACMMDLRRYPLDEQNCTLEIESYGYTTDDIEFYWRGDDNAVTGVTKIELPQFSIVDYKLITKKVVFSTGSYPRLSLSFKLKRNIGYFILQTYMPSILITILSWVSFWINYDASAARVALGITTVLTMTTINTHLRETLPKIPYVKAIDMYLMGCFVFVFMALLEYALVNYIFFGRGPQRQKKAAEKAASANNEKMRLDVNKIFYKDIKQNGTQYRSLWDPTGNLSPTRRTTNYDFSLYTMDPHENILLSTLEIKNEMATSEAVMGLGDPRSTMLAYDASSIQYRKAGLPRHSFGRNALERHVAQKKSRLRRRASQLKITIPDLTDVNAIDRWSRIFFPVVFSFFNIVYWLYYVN
Sequence of GABA A receptor alpha-6/beta-2/gamma-2 (P18507 whole entry): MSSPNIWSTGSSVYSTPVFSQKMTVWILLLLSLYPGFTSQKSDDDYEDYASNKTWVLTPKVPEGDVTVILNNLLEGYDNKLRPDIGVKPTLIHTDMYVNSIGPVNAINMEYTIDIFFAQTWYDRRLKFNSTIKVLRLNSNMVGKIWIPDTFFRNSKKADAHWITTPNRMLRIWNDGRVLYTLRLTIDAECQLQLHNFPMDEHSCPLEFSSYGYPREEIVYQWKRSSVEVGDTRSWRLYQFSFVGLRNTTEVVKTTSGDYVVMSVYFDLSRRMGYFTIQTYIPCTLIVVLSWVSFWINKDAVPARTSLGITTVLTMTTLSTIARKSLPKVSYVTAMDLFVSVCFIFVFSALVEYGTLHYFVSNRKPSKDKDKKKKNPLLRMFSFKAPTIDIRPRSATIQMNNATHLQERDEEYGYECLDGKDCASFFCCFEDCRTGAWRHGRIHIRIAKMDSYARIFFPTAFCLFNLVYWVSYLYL
Sequence of GABA A receptor alpha-6/beta-2/gamma-2 (Q16445 whole entry): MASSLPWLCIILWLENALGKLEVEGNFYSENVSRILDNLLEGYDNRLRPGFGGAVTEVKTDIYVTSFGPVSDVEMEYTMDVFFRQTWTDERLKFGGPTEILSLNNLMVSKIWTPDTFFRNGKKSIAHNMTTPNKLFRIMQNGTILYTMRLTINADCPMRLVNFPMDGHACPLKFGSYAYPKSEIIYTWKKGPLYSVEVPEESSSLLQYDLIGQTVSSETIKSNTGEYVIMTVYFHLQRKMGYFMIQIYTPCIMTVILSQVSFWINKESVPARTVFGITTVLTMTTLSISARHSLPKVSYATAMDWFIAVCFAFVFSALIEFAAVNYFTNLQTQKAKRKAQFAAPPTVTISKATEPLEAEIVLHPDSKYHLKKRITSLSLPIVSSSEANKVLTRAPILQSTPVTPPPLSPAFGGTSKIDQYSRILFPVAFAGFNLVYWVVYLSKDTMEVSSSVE

Compound | ED50 (Rattus norvegicus [1]) | pKi [2] | TBPS shift [3] | Chlorine uptake (Rattus norvegicus [4]) | pKi [5] | pKi [6] | ED50 (Rattus norvegicus [7]) | pKi [8] | TBPS shift [9]
Cc1ccc(-c2nc3ccc(C)cn3c2CC(=O)N(C)C)cc1 [ZOLPIDEM] | 4.4 mg/kg | – | – | – | – | – | – | – | –
O=C(c1ccccc1Cl)N1Cc2c(-c3noc(C4CC4)n3)ncn2-c2ccccc21 | > 50 mg/kg | 8.85 | 0 | 0.28 | – | – | – | – | –
CC(=O)N1Cc2c(-c3noc(C4CC4)n3)ncn2-c2cccc(F)c21 | – | – | – | – | 9.10 | 6.97 | – | – | –
CC(=O)N1Cc2c(-c3noc(C4CC4)n3)ncn2-c2ccccc21 | 35 mg/kg | 8.82 | 0.9 | – | 8.57 | 6.91 | – | – | –
O=C(c1ccccc1)N1Cc2c(-c3noc(C4CC4)n3)ncn2-c2cccc(F)c21 | – | 9.11 | 0.87 | 0.9 | 9.52 | 6.17 | 25 mg/kg | – | –
CC(C)(C)OC(=O)c1ncn2c1CN(C(=O)c1ccccc1Cl)c1ccccc1-2 | > 50 mg/kg | 8.40 | 0.2 | -0.15 | – | – | – | – | –
CC(C)(C)OC(=O)N1Cc2c(-c3noc(C4CC4)n3)ncn2-c2ccccc21 | 0.06 mg/kg | 8.72 | 2.9 | – | – | – | – | – | –
CC(=O)N1c2ccccc2-n2cnc(-c3noc(C4CC4)n3)c2C1(C)C | 30 mg/kg | 8.32 | 0.7 | – | – | – | – | – | –
CC(C)(C)OC(=O)c1ncn2c1CN(C(=O)OC(C)(C)C)c1ccccc1-2 | – | 8.29 | 0.45 | 0.14 | – | – | – | – | –
O=C1CC[C@H]2c3c(-c4noc(C5CC5)n4)ncn3-c3ccccc3N12 | 1.1 mg/kg | 9.21 | 1.05 | – | – | – | – | – | –
O=C1CC[C@@H]2c3c(-c4noc(C5CC5)n4)ncn3-c3ccccc3N12 | 1.9 mg/kg | 9.19 | 0.9 | – | – | – | – | – | –
CN1C(=O)CN=C(c2ccccc2)c2cc(Cl)ccc21 [DIAZEPAM] | – | – | – | 1 | – | – | 0.5 mg/kg | < 5.15 | –
O=C1OCC2c3c(-c4noc(C5CC5)n4)ncn3-c3ccccc3N12 (stereo not given) | – | 8.62 | 0.96 | 0.5 | – | – | – | – | –
COC(=O)N1c2ccccc2-n2cnc(-c3noc(C4CC4)n3)c2C1(C)C | > 50 mg/kg | 8.17 | 1.04 and 0.8 | 1.18 and 0.4 | – | – | – | – | –
O=C1CCC2c3c(-c4noc(C5CC5)n4)ncn3-c3ccccc3N12 (stereo not given) | – | 9.06 | 1.15 | 0.29 | – | – | – | – | –
CC(C)OC(=O)N1c2ccccc2-n2cnc(-c3noc(C4CC4)n3)c2C1(C)C | 3.7 mg/kg | 8.17 | 1.2 | 0.7 | – | – | – | – | –
O=C(c1ccccc1)N1Cc2c(-c3noc(C4CC4)n3)ncn2-c2ccccc21 | – | 8.37 | 0.5 | – | 9.52 | 5.94 | – | – | –
CCOC(=O)c1ncn2c1CN(C)C(=O)c1cc(N=[N+]=[N-])ccc1-2 [Ro-154513] | – | – | – | – | 7.82 | – | – | 8.27 | –
CC(=O)N1Cc2c(-c3nc(C4CC4)no3)ncn2-c2ccccc21 | 42 mg/kg | 8.18 | 0.7 | 0.6 | – | – | – | – | –
CC(=O)N1Cc2c(C(=O)OC(C)(C)C)ncn2-c2ccccc21 | – | – | -0.06 | 0 | – | – | – | – | –
CC(=O)N1Cc2c(-c3noc(C4CC4)n3)ncn2-c2ccc(F)cc21 | – | 9.16 | 1.11 | – | 9.22 | 7.09 | – | – | –
CC(C)(C)OC(=O)c1ncn2c1C1CCC(=O)N1c1ccccc1-2 (stereo not given) | > 50 mg/kg | 9.12 | – | – | 9.40 | 7.88 | – | – | 0.06
O=C(c1ccccc1)N1Cc2c(-c3noc(C4CC4)n3)ncn2-c2ccc(F)cc21 | – | 9.24 | 0.98 | 0.67 | 9.40 | < 5.00 | – | – | –
